# The list is not random: actives were taken first. Their share in the collection is about 5.9%.
# Phagocyt inh: inhibitors of macrophage phagocytosis. inhibition, % at 5 µM. J774A.1 macrophage IgG-bead phagocytosis, imaging. 0.07% of 110,000 active. AID 1029;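 active = inhibition above the mean of the plate negative controls plus 5 SD, cut at about 13% in these data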;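 also: phagocytic index as fraction of beads internalized from green versus red external bead signal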
# HIV Rev-RRE inh: inhibitors of HIV-1 Rev-RRE RNA interaction. P05866. Rev peptide-RRE RNA binding, FRET. inhibition, % at 8 µM. 0.79% of 97,000 active;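 active = inhibition above the screen-wide mean plus 3 SD, cut at about 35% in these data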
#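 Assay system: labelled RRE RNA duplex and labelled Rev peptide / Medium: HEPES pH 7.5 salt buffer with EDTA / Reagent: labelled Rev peptide / Schedule: 5 + 15 min at 25 °C / Signal: FRET, excitation 480 nm, emission 540 nm donor and 671 nm acceptor / Benchmarks: DMSO and neomycin B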
# Measles CPE: protection of cells from measles virus; Measles virus-infected cells, CPE protection, absorbance; protection (pct of control), % at 4 µM; 1.5% of 140,000 active; in the data active = protection mostly above about 24%, no sharp cut-off; inactive = mostly below about 26%
# Pyk2 oligo antag: antagonists of human Pyk2 oligomerization; z-score (the deposit names both 25 µM and 10 µM); Q14289; 0.83% of 99,000 active; AID 1347419; Q293 cells, Pyk2 FERM NanoBiT luminescence; hits give low values;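 active = Z-score of -3 or lower, scaled per plate to the spread of control and sample wells; inactive = z-score above -3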;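 also: negative z-score means lost luminescence so less FERM oligomerization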
# hDAT+cocaine: changed human dopamine transporter uptake under cocaine IC80; Q01959; LLC-PK1 hDAT cells, [14C]-dopamine uptake with cocaine IC80; actives deviate in either direction; B-score at 10 µM; 1.3% of 110,000 active; AID 449768;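 active = Z score or B-score, a plate-position-corrected score, falls beyond the plate's 99.7% confidence bounds, in either direction; inactive = both scores lie inside the 99.7% bounds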
# Cav3 T inh: human Cav3.2 channel inhibition, primary screen. O95180. 4% of 100,000 active. B-score at 10 µM. Cav3.2-expressing cells, Fluo-4 calcium fluorescence FDSS; hits give low values;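 active = single-dose well whose peak fluorescence ratio is a statistical outlier from its plate by either plate-standardised score or position-corrected B-score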
# A number is an active result; i = inactive; nt = not tested or not shown.
SMILES,Phagocyt inh,HIV Rev-RRE inh,Measles CPE,Pyk2 oligo antag,hDAT+cocaine,Cav3 T inh
CNC(=O)CSc1nc2c(c(=O)n(C)c(=O)n2C)n1Cc1ccc(C)cc1,i,i,i,i,i,i
O=C(COC(=O)CNC(=O)c1ccccc1)Nc1ccc(Cl)cc1C(F)(F)F,i,nt,i,nt,nt,nt
O=C(CSc1nnc(CCc2ccccc2)n1-c1ccc(Cl)cc1)NCc1ccccc1,i,i,i,i,i,-5.9
COc1ccc(N2CCN(c3oc(COc4ccccc4Cl)nc3C#N)CC2)cc1,i,nt,i,i,i,i
Cc1ccccc1OCc1nnc(SCC(=O)N2CCc3ccccc32)n1C,nt,i,i,i,-8.6,i
C=CCn1c(CSCc2ccc(Cl)cc2)nnc1SCC(=O)NCc1ccccc1,i,i,i,i,i,-6.6
Cc1onc(-c2ccccc2)c1C(=O)NNC(=S)NC(=O)/C=C/c1cccs1,i,nt,i,nt,nt,nt
O=C(COC(=O)c1cccc(C(F)(F)F)c1)NCc1ccccc1,i,nt,i,nt,nt,nt
O=C(CN1CCc2ccccc2C1)Nc1ccccc1N1CCCCCC1,i,i,i,i,i,-3.3
CC1=CC(C)(C)[N+](C)=CN1c1ccccc1,i,nt,i,nt,nt,nt
COc1cc(CNc2ccc(CNc3ncn[nH]3)cc2)ccc1OCc1ccccc1,i,nt,i,nt,nt,nt
CC(C)Cn1cnc2c(c(-c3ccccc3)c(-c3ccccc3)n2Cc2ccco2)c1=N,i,i,i,i,i,-8.3
N/C(Cc1ccc([N+](=O)[O-])cc1)=N\OC(=O)c1ccccc1Br,nt,nt,i,nt,nt,nt
O=C(Nc1cccc(F)c1)C1CCN(C(=O)c2ccc(Br)cc2)CC1,i,i,i,i,i,-4.3
CCNc1nc(NC(C)C)nc(N(n2cnnc2)S(=O)(=O)c2ccc(C)cc2)n1,i,nt,i,nt,nt,nt
O=C1N(CC(=O)N2CCc3ccccc32)CCN1Cc1ccc(Cl)cc1,i,i,i,i,i,-4.5
CCn1c(SCC(=O)Nc2nc(-c3ccc(C)cc3)cs2)nnc1-c1ccccc1O,i,i,31.9,i,i,i
CCOC(=O)N1CCN(c2ncnc3c2[nH]c2ccc(OC)cc23)CC1,i,i,i,i,3.49,i
CC(CCc1ccco1)NC(=O)Nc1cccc(F)c1 (configuration not stated),i,i,i,i,-2.6,i
Cc1ccc(C(=O)Nn2c(N)c(S(=O)(=O)c3ccc(C)cc3)c3nc4ccccc4nc32)cc1,i,i,i,i,i,-5.46
COc1cc(C2C=C(C34CC5CC(CC(C5)C3)C4)NC(=S)N2)cc(OC)c1OC (configuration not stated),i,i,i,i,i,i
CC(Sc1nc(-c2ccccc2)cs1)C(=O)Nc1ccc(Cl)cn1 (configuration not stated),i,nt,i,nt,nt,nt
CC1=C(C(=O)OCC(C)C)C(c2ccsc2)C2=C(CCCC2=O)N1 (configuration not stated),i,nt,i,nt,nt,nt
O=C(CCN1C(=O)S/C(=C\c2cccs2)C1=O)NC1=NCCS1,i,nt,i,nt,nt,nt
COc1ccccc1NC(=O)c1nn(-c2cccc(C(F)(F)F)c2)ccc1=O,nt,i,i,i,i,nt
SMILES,Phagocyt inh,HIV Rev-RRE inh,Measles CPE,Pyk2 oligo antag,hDAT+cocaine,Cav3 T inh
O=C(CN(CCc1ccccc1)C(=O)Cn1nnc(-c2cccs2)n1)NCc1ccco1,i,i,i,i,i,i
CC(=O)NC(C)C(=O)OCc1ccc(Cl)cc1Cl (configuration not stated),i,i,i,i,i,i
Cc1cccc(-n2c(SCc3ccc(C#N)cc3)nnc2-c2c[nH]c3ccccc23)c1,nt,nt,i,i,nt,nt
Cc1[nH]c2ccc(Br)cc2c(=O)c1CN1CCCCC1,i,i,i,i,i,i
Cc1c(NC(=S)NC(=O)c2cc3ccccc3o2)c(=O)n(-c2ccccc2)n1C,i,nt,i,nt,nt,nt
O=C(CN1C(=O)CSC1=O)Nc1ccc(C(=O)O)cc1,i,i,102,i,i,i
Cc1cc(C)n2nc(-c3cccnc3)nc2n1,i,i,i,i,i,i
Cc1ccc(CNC(=O)CCc2c(C)nc3ncnn3c2C)cc1,nt,i,i,i,i,i
O=C(Nc1cccc(F)c1)C1CCN(c2nnnn2-c2ccccc2)CC1,i,i,i,i,i,-7.5
CCc1c(C)nc2nc(NC(C)=O)[nH]n2c1=O,i,i,i,i,i,i
O=C1COc2ccc(C(=O)CSc3nnc(Cc4cccs4)n3-c3ccccc3)cc2N1,i,i,i,i,i,-5.4
O=c1ccn(-c2cccc(C(F)(F)F)c2)nc1-c1ccn(-c2ccccc2F)n1,nt,i,i,i,i,-8
Cc1ccccc1-n1c(SCc2c(C)noc2C)nnc1-c1cccnc1,i,55,i,i,i,i
CCOc1ccc(C(=O)N2CCCC2)cc1,nt,i,i,i,5.9,i
OCCNc1ncnc2c1c(-c1ccccc1)c(-c1ccccc1)n2Cc1ccco1,i,i,i,-3.3,i,-5
CCCCn1c2nc3ccccc3nc2c2c(=O)n(C(C)CC)cnc21 (configuration not stated),i,i,i,-3.1,i,i
CCn1c(SCC(=O)N2CCCc3ccccc32)nnc1-c1c[nH]c2ccccc12,i,i,i,i,i,i
O=C(NCc1ccc2c(c1)OCO2)c1cccc(Cl)c1,nt,nt,i,i,i,i
N#Cc1nc(COc2ccc(F)cc2)oc1N1CCN(Cc2ccccc2)CC1,i,i,i,i,nt,nt
CCOC(=O)C1(P(=O)(c2ccc(Cl)cc2)c2ccc(Cl)cc2)CCC1,i,i,i,i,i,-6.3
O=C1CSC(c2ccccc2F)N1c1cc(Cl)ccc1O (configuration not stated),nt,i,i,i,i,-3.7
c1csc(C(c2nnnn2C2CCCC2)N2CCOCC2)c1 (configuration not stated),nt,nt,i,i,i,i
CC(NC(=O)CC12CC3CC(CC(C3)C1)C2)C(=O)O (configuration not stated),i,i,i,i,i,-3.5
N=c1c2c(-c3ccccc3)c(-c3ccccc3)n(Cc3ccco3)c2ncn1Cc1ccccc1,i,i,i,i,i,-12
CCOc1ccc(NC(=O)N2CCC(n3c(=O)[nH]c4ccccc43)CC2)cc1,i,nt,i,nt,2.84,i
COC(=O)c1sc2nc(C)c([N+](=O)[O-])c(C)c2c1N,i,nt,i,nt,nt,nt
CCCCCCCCCCCCN1[C@@H](CC(=O)O)c2cc(F)ccc2S1(=O)=O,nt,nt,nt,nt,i,i
Cc1cc(C)cc(NC(=S)NCc2ccc3c(c2)OCO3)c1,nt,i,nt,i,i,-4.8
Cn1c(N2CCOCC2)nc2c1c(=O)n(Cc1ccc(Cl)cc1)c(=O)n2C,nt,i,nt,i,i,i
